Test results from BindingDB's records for doi:10.1016/j.bmc.2022.116974 (University of Maryland, 2022).

Target: Galectin-3 (Homo sapiens, UniProt P17931)
Assay: Binding affinity to human galectin 3 by surface plasma resonance analysis
How it was run: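 Recombinant human Gal-3 amine-coupled to a CM5 chip (about 1000 RU) with an ethanolamine reference channel. Analytes were serially diluted in 0.01 M HEPES pH 7.4, 0.15 M NaCl and 0.005% P20, then run at 25 °C and 30 μL/min with 120 s association and 300 s dissociation, followed by 3 M MgCl2 regeneration. EC50 was taken from the fitted binding curve.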

Galectin-3, sequence (P17931 whole entry): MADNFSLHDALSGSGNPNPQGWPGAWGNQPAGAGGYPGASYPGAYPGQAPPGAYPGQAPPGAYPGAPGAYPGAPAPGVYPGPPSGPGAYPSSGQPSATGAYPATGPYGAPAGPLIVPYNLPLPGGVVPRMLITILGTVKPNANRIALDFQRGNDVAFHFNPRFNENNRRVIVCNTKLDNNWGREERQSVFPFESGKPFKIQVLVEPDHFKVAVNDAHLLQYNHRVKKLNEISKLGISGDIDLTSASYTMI

| SMILES | EC50 [µM] |
| --- | --- |
| CC(=O)N[C@H]1[C@@H](OCCOCCOCCN=[N+]=[N-])O[C@H](CO)[C@H](O)[C@@H]1O | > 1000 |
| CC(=O)N[C@H]1[C@@H](OCCOCCOCCN=[N+]=[N-])O[C@H](CO)[C@H](O)[C@@H]1O[C@@H]1O[C@H](CO)[C@H](O)[C@H](O)[C@H]1O | > 1000 |
| [N-]=[N+]=NCCOCCOCCO[C@@H]1O[C@H](CO)[C@@H](O[C@@H]2O[C@H](CO)[C@H](O)[C@H](O)[C@H]2O)[C@H](O)[C@H]1O | > 1000 |
